# KCNQ1 pot: human KCNQ1 channel potentiation or activation | P51787 | CHO-K1 KCNQ1, thallium flux FluxOR fluorescence; active compounds read high | B-score at 10 µM | 310,000 compounds, 0.35% hits;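 active = fluorescence ratio B-score, a plate-corrected score, at least three library SD, with initial intensity B-score within 5 SD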
#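 Doses: Single concentration per compound, DMSO matched to controls | Test system: KCNQ1-transfected CHO-K1 cells | Timing: 90 min dye loading and 20 min compound exposure, both at room temperature | Measured by: Kinetic FluxOR thallium fluorescence, 10-s 1-Hz baseline, 110-s post-stimulus read | Medium: Assay buffer with matched DMSO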
# KCNQ1 inh: inhibitors of human KCNQ1 potassium channel. B-score at 10 µM. P51787. CHO-K1 KCNQ1, FluxOR thallium flux fluorescence; active compounds read high. 310,000 compounds, 1.3% hits. AID 2642;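 active = compounds whose thallium flux B-score, printed positive for inhibition, exceeds three library SD while starting fluorescence stays within three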;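 also: channel opened by potassium depolarization with thallium stimulus after 20 min compound exposure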
# KCNK9 inh: human KCNK9 channel inhibition; Q9NPC2; 310,000 compounds, 1.2% hits; B-score at 10 µM; HEK293 KCNK9, FluxOR thallium flux fluorescence; active compounds read low;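 active = ratio B-score over 3 SD below the library mean, with starting fluorescence within 5 SD of its mean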;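 also: negative B-score means less thallium flux so channel inhibition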
# Target sequence (Q9NPC2 whole entry, looked up): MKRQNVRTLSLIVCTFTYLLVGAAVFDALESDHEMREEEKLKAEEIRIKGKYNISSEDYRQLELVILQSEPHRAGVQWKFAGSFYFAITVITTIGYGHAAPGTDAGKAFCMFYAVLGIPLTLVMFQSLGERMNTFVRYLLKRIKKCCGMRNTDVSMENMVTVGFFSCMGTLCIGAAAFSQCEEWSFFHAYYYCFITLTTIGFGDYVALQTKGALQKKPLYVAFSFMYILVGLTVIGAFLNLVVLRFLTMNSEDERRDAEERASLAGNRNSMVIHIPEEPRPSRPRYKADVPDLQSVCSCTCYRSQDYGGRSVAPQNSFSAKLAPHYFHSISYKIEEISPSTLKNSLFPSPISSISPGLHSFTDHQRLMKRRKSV
# KCNK3 inh: human KCNK3 channel inhibition, primary screen. 340,000 compounds, 0.84% hits. CHO-KCNK3 thallium flux, FluxOR fluorescence; active compounds read low. B-score at 10 µM;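 active = B-score under library mean minus 4 SD, starting fluorescence ratio at most library mean plus 5 SD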;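 also: more negative B-score means stronger inhibition of thallium flux through KCNK3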
# Target sequence (O14649 whole entry, looked up): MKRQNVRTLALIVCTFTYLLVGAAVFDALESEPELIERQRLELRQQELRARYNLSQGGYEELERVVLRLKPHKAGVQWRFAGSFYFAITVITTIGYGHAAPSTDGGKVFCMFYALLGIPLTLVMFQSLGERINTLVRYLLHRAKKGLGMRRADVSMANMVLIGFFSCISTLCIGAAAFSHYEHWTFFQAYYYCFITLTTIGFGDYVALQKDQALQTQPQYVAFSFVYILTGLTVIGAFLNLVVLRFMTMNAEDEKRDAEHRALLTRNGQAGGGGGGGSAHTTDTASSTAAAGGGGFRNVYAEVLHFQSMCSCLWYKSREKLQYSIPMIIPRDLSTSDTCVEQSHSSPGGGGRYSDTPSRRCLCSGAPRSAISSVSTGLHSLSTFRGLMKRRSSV
# Kir21 block: inhibitors of mouse Kir2.1 inward-rectifier potassium channel; P35561; HEK293-Kir2.1, FluxOR thallium flux fluorescence; active compounds read low; B-score at 10 µM; 310,000 compounds, 0.85% hits;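 active = fluorescence ratio B-score at or below minus 3 SD of library scores, with starting-brightness B-score within 2 SD, cut at about -4.2 in these data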;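 also: channel flux triggered by added potassium and thallium sulfate stimulus; B-score of peak minus minimum fluorescence over baseline after thallium stimulus; more negative B-score means stronger Kir2.1 block with less thallium influx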
# hERG rescue: hERG (human) protection from proarrhythmic block. Q12809. 310,000 compounds, 0.51% hits. CHO-hERG, FluxOR thallium flux, dofetilide IC70 present. AID 1511. activation (rescue from dofetilide block), less the hit threshold, % at 10 µM;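 active = activation above the mean of controls blocked by dofetilide plus 5 SD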;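 also: thallium influx through hERG after potassium depolarization seen as dye fluorescence rise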
# KCNQ1 inh valid: confirmation of human KCNQ1 potassium channel inhibitors. inhibition, % at 10 µM. shares compounds with KCNQ1 inh. 1,600 compounds, 93% hits. KCNQ1 cell line, FluxOR thallium flux fluorescence;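 active = primary screen active, with duplicate mean exceeding buffer control mean plus 3 SD of buffer wells, cut at about 28% in these data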
# CHO Tl flux: activity in parental CHO cells lacking KCNQ1 | shares compounds with KCNQ1 inh | parental CHO-K1, FluxOR thallium flux fluorescence ratio; active compounds read low; zero means no signal rise above baseline | 1,600 compounds, 21% hits | AID 588366 | fluorescence ratio (Tl flux) at 10 µM;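 active = mean of duplicate thallium-flux fluorescence ratios in parental host cells more than 5 SD below the buffer control mean, cut at about 0.38 in these data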;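 also: ratio is peak minus minimum fluorescence divided by baseline fluorescence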
# KCNQ1 APC inh: confirmation of human KCNQ1 potassium channel inhibitors by electrophysiology; shares compounds with KCNQ1 inh; KCNQ1-CHO cells, automated patch clamp current; calls only at 10 µM; 490 compounds, 20% hits; AID 624120;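 active = KCNQ1 current drop exceeding 3 SD of negative control wells, seen in both duplicate runs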;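 also: steady state current during a 2 s step from -80 to +40 mV; negative values mean current inhibition and positive values mean potentiation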
# KCNQ2 spec: rat KCNQ2 inhibition in KCNQ1 inhibitor specificity screen. 1,600 compounds, 71% hits. inhibition, % at 10 µM. AID 651746. shares compounds with KCNQ1 inh. KCNQ2 cells, FluxOR thallium flux fluorescence;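 active = mean percent inhibition of the KCNQ2 thallium signal more than 5 SD above the buffer-only control wells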;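 also: KCNQ2 expressed in CHO cells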
# KCNQ1-KCNE1 inh: KCNQ1 inhibitor that also blocks human KCNQ1/KCNE1 channel. shares compounds with KCNQ1 inh. 1,600 compounds, 77% hits. AID 652147. KCNQ1/KCNE1 cells, FluxOR thallium flux fluorescence. inhibition, % at 10 µM;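 active = mean percent inhibition of duplicate wells above the buffer-only control mean plus 3 SD of those controls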
# Numbers stand for hits; n = inactive; x = no result shown; + = active, no number. Compounds with a hit are over-represented: about 3.8% of the library has one in this group of screens.
SMILES,KCNQ1 pot,KCNQ1 inh,KCNK9 inh,KCNK3 inh,Kir21 block,hERG rescue,KCNQ1 inh valid,CHO Tl flux,KCNQ2 spec,KCNQ1-KCNE1 inh,others
CCCCc1ccc(N/C(N)=N/c2nc(C)cc(C)n2)cc1,n,11,n,n,-5.2,n,96,n,66%,n,KCNQ1 APC inh=+
O=C(Nc1ccncc1)Nc1ccc(Cl)cc1,n,7,n,n,n,n,28.0,n,n,n,
C=CCn1c(CSCc2ccc(Cl)cc2Cl)nnc1SCC(=O)Nc1ccc(C(=O)O)cc1,n,n,n,n,n,n,x,x,x,x,
CN1c2ccccc2C(C)(C)C12C=Cc1cc(O)ccc1O2 (centres undefined),n,9,n,n,n,n,131.5,0.358,128.3%,168.5%,
Cc1nn(C)c(C)c1NC(=O)Nc1ccc(Cl)c(Cl)c1,n,6,n,n,n,n,77.0,n,n,76.0%,
O=[N+]([O-])c1c(Nc2cccc(O)c2)cc(Cl)c2nonc12,n,24,-8,n,-7.4,n,166,0.29,129%,+,
O=C(Cc1csc(-c2ccccc2)n1)NCC(=O)Nc1ccc(F)c(F)c1F,x,x,x,n,x,x,x,x,x,x,
COc1ccc(C(=O)c2sc3nc(C)cc(-c4cccs4)c3c2N)cc1,n,6,n,n,n,n,195,0.26,n,n,
CC1CCCCC1NC(=O)C1CCC(CNc2c(N3CCCCC3)c(=O)c2=O)CC1 (centres undefined),n,n,n,n,n,n,x,x,x,x,
O=C(N=C1SC2CS(=O)(=O)CC2N1Cc1ccc(F)cc1)C1CCCO1 (centres undefined),n,n,n,n,n,n,x,x,x,x,
COc1ccc(CCN2C(=O)c3[nH]nc(-c4ccccc4O)c3C2c2cccc(Cl)c2)cc1 (centres undefined),n,9,n,n,n,n,109,n,90%,140%,KCNQ1 APC inh=+
O=C(CSc1ccc(-c2ccco2)nn1)Nc1ccc(F)cc1F,n,n,n,n,n,n,x,x,x,x,
CC(=O)c1ccc(NC(=S)NC2CCCC(C)C2C)cc1 (centres undefined),n,7,n,n,n,n,47,n,n,34%,
Cc1c(C)n2c(SCC(=O)N3CCN(c4ccccc4)CC3)nnc2[nH]c1=O,n,n,n,n,n,n,x,x,x,x,
O=C(Nc1ccc(F)cc1)c1ccc2snnc2c1,n,n,n,n,n,n,x,x,x,x,
Cc1cc(C2(c3ccc(O)c(C)c3)C(=O)Nc3ccccc32)ccc1O,n,7,n,n,n,n,n,n,n,n,
CC(=O)c1ccc(NC(=S)NC(C)CCc2ccccc2)cc1 (centres undefined),n,7,n,n,n,n,38,n,n,41%,
CC[C@@]1(O)C(=O)OCc2c1cc1n(c2=O)Cc2cc3c(CN(C)C)c(O)ccc3nc2-1,n,32,n,n,n,n,+,0.017,n,n,
Cc1ccc(NC(=O)C2CCN(S(=O)(=O)c3ccc4c(c3)NC(=O)C(C)S4)CC2)cc1Cl (centres undefined),n,17,n,n,n,n,126,n,92%,107%,KCNQ1 APC inh=n
O=S(=O)(Nc1c(O)ccc2ccccc12)c1ccccc1,n,11,n,n,n,n,56,n,n,90%,
Cc1cc(C)cc(NC(=O)Cn2c(=O)oc3cc(S(=O)(=O)N4CC(C)CC(C)C4)ccc32)c1 (centres undefined),n,7,n,n,n,n,37,n,67%,n,
Cc1ccc(-c2cc3ccccc3nc2N2CCCC2)cc1,n,12,n,n,n,n,117.5,n,86.7%,194.5%,KCNQ1 APC inh=n
CC(C)Cn1c(N)c(C(=O)COC(=O)CC23CC4CC(CC(C4)C2)C3)c(=O)n(C)c1=O,n,12,n,n,n,n,144,0.3,124%,186%,
O=C(c1cc(COc2cccc(C(F)(F)F)c2)on1)N1CCC(Oc2cccnc2)CC1,n,8,n,n,n,n,132,n,96%,85%,KCNQ1 APC inh=n
CCc1cc(=O)n2c([nH]c3ccccc32)c1C#N,n,n,n,n,n,n,x,x,x,x,
SMILES,KCNQ1 pot,KCNQ1 inh,KCNK9 inh,KCNK3 inh,Kir21 block,hERG rescue,KCNQ1 inh valid,CHO Tl flux,KCNQ2 spec,KCNQ1-KCNE1 inh,others
O=C1CC2(CCN1)CCN(Cc1ccccc1)CC2,x,x,x,n,x,x,x,x,x,x,
Cc1nc(N2CCN(c3ccccn3)CC2)c2c(C)c(C(=O)Nc3ccc(F)cc3Cl)sc2n1,n,n,n,n,n,n,x,x,x,x,
Cc1ccc(C(c2cc(Br)ccc2O)N2CCSCC2)cc1 (centres undefined),n,7,n,n,n,n,122,n,107%,136%,
O=[N+]([O-])c1cc(S(=O)(=O)Nc2ccccc2)ccc1NCc1cccnc1,n,n,n,n,n,n,x,x,x,x,
CCc1ccc(S(=O)(=O)/N=C2\C=C(NS(=O)(=O)c3ccccc3)C(=O)c3ccccc32)cc1,n,12,n,n,n,n,97,n,79%,94%,KCNQ1 APC inh=+
COC(=O)c1cc(NC(=S)Nc2cc(Cl)cc(Cl)c2)cc(C(=O)OC)c1,n,8,n,n,n,n,66.0,n,59.3%,n,
CCOC(=O)c1cc(-c2ccccc2)sc1NC(=O)C(C)(C)C,n,n,n,n,n,n,x,x,x,x,
O=C(CCc1ccccc1)Nc1cc(Cl)ccc1O,n,9,n,n,n,n,63,n,n,90%,
CC1(C)SC(=S)N(/N=C/c2cccnc2)C1N(O)C(=O)Nc1ccccc1 (centres undefined),n,n,n,n,n,n,x,x,x,x,
O=S(=O)(c1ccc(F)cc1)N1CCN(C(=S)NCC2CCCO2)CC1 (centres undefined),n,n,n,n,n,n,x,x,x,x,
O=C(COc1ccc2ccc(=O)oc2c1)Nc1cccc(S(=O)(=O)N2CCCCC2)c1,x,x,x,n,x,x,x,x,x,x,
CCN1C(=S)N[C@@H](c2cccc(F)c2)C(C(=O)OC)=C1C,n,n,n,n,n,n,x,x,x,x,
CCOC(=O)c1c(C)n(C)c2cc(Br)c(O)c(O)c12,n,6,n,n,n,n,n,n,59.3%,n,
